# Published values pooled from the literature.
# Protocols differ between the studies behind these lines.
# Target: Mitogen-activated protein kinase kinase kinase 3 (MAP3K3, Homo sapiens, UniProt Q99759)
# Sequence (Q99759 1-626, as in one of the studies): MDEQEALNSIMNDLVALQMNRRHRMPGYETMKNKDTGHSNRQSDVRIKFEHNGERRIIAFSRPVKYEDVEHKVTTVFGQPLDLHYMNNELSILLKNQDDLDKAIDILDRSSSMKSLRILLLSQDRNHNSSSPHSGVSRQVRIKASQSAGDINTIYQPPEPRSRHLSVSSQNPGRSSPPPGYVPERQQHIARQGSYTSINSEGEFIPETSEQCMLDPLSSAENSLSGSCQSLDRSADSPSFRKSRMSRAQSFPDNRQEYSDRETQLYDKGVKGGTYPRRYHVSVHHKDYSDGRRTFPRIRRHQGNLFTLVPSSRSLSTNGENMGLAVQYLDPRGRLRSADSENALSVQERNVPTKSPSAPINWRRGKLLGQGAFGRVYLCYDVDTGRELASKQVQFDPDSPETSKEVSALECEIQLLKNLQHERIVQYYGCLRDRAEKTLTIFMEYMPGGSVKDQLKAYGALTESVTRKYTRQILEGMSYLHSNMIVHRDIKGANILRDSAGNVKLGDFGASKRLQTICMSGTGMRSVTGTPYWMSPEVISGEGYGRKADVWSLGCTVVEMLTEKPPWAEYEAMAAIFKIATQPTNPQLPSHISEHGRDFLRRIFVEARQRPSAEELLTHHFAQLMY
Structure (SMILES),assay,conditions,remaining binding
Cc1c(NC(=O)c2cc(C(N)=O)nc3cc(F)ccc23)c(C(F)(F)F)nn1Cc1ccc(C(C)(C)C)cc1,"cell-free assay, competition with immobilised ligand",1 µM,100%
CNC(=O)[C@@H]1CC[C@@H](n2c(-c3ccc4cnccc4c3)nc3ccc(C(=O)NCc4cccc(C(N)=O)c4)cc32)C1,"binding, competition with immobilised ligand",1 µM,100%
O=C(c1ccc(Nc2nccc(-c3cc4ccccc4s3)n2)cc1)N1CCC(N2CCCC2)CC1,"binding, competition with immobilised ligand",1 µM,61%
COc1ncc2cc3ccccc3nc2c1C#N,"cell-free assay, competition with immobilised ligand",5 µM,95%
O=C(NCC1CCOCC1)c1n[nH]cc1NC(=O)c1c(F)cccc1F,"binding, competition with immobilised ligand",1 µM,96%
C[C@@H](c1cccc(C#N)c1)n1cc(Cl)cc(C(N)=O)c1=N,"cell-free assay, competition with immobilised ligand",1 µM,95%
CN(c1nccc(-c2cnn3ncccc23)n1)C1CC1,binding,1 µM,100%
C[C@@H]1CN(c2cc(-c3nn(C)c4ccc(OC5(C)CC5)cc34)ncn2)C[C@H](C)O1,"cell-free assay, competition with immobilised ligand",1 µM,90%
COc1ccnn2ncc(-c3ccnc(N(C)C)n3)c12,binding,1 µM,72%
O=C(c1ccc(Nc2ncc(Cl)c(-c3ccc(Cl)s3)n2)cc1)N1CCC(N2CCCC2)CC1,"binding, competition with immobilised ligand",1 µM,6.3%
CN(C)c1nccc(-c2cnn3ncccc23)n1,binding,1 µM,100%
COc1ccc2c(O[C@@H]3C[C@H]4C(=O)N[C@]5(C(=O)O)CC5/C=C\CCCCC[C@H](NC(=O)OC5CCCC5)C(=O)N4C3)cc(-c3csc(NC(=O)C(C)C)n3)nc2c1C (stereo partly shown),"cell-free assay, competition with immobilised ligand",1 µM,79%
C[C@H]1CCN(c2nccc(-c3cnn4ncccc34)n2)C1,binding,1 µM,59%
CCN1CCN(Cc2ccc(C(=O)Nc3ccc(C)c(Oc4ccc5c(c4)CC(=O)N5)c3)cc2C(F)(F)F)CC1,"binding, competition with immobilised ligand",1 µM,100%
c1cncc(-c2cccc(Nc3nccc(NC4CCCCC4)n3)c2)c1,"binding, competition with immobilised ligand",10 µM,41%
O=C(Nc1cccnn1)N1CC(C/C=C/c2cncc(Oc3ccc(C(F)(F)F)cn3)n2)C1,"cell-free assay, competition with immobilised ligand",1 µM,79%
O=C(c1ccc(Nc2ncc(Cl)c(-c3cc4ccccc4s3)n2)cc1)N1CCC(N2CCCC2)CC1,"binding, competition with immobilised ligand",1 µM,34%
COc1cnc(Nc2cccc(S(N)(=O)=O)c2)nc1N1CCN(c2ccccc2)CC1,"binding, competition with immobilised ligand",1 µM,82%
CN(C)c1ncc(F)c(-c2cnn3ncccc23)n1,binding,1 µM,90%
Cc1cc(NC(=O)c2cccc(S(F)(F)(F)(F)F)c2)cc(-n2ccn3nc(-c4cccnc4)cc23)c1,"cell-free assay, competition with immobilised ligand",1 µM,87.9%
N[C@H]1CCN(c2nccc(-c3cnn4ncccc34)n2)C1,binding,1 µM,100%
Nc1ncc2c(n1)-c1c([nH]c3ccc(C#CC4CC4)cc13)CCCC2,"binding, competition with immobilised ligand",1 µM,89%
